Laboratory results from paper PMC9660540 (Clinical Cancer Research, 2022).
Like-named read-outs stand apart in the source and are kept apart here.

Experiments:
[1] = Dose-limiting toxicity and RP2D, phase Ia dose escalation; format: in vivo, human
Outline: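 Phase Ia used Bayesian logistic regression–guided escalation of the oral nanosuspension, with or without durvalumab; capsule cohorts took 75, 150 or 200 mg once daily. A DLT was non-disease-related toxicity before day 21 (monotherapy) or end of cycle 2 (combination), e.g. grade ≥4 neutropenia >7 days or grade ≥3 nonhematologic toxicity.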

[2] = Plasma pharmacokinetics of AZD4635 and active metabolite in patients; format: in vivo, human; conditions: for half-life: plasma, oral
[3] = tested on: metastatic castration-resistant prostate cancer (mCRPC); assay: Tumor response; format: in vivo, human
[4] = tested on: metastatic castration-resistant prostate cancer (mCRPC); assay: PSA response in patients with mCRPC; format: in vivo, human
[5] = tested on: metastatic castration-resistant prostate cancer (mCRPC); format: in vivo, human
Outline: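 For the signature, baseline whole-blood RNA (PAXgene) was hybridized (25–100 ng) to a 770-gene NanoString panel and ComBat batch-corrected. The score was the median of normalized log2 expression of 14 adenosine genes; the cohort median split high from low.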

[6] = tested on: colorectal cancer (IO-naïve); assay: Tumor response; format: in vivo, human
NSCLC (post-IO) = assay: Tumor response; format: in vivo, human
[7] = healthy volunteers; ref [32]; cited from earlier work
CYP1A2 = conditions: clinical drug–drug interaction study with fluvoxamine; ref [34]; cited from earlier work
[8] = tested on: intratumoral adenosine signaling; conditions: ref [12], cited from earlier work

## Cc1cc(-c2nnc(N)nc2-c2ccc(F)cc2)cc(Cl)n1 [AZD4635]
[1]; capsule formulation, doses of up to 200 mg
  DLTs: no DLTs
[1]; phase Ia, nanosuspension monotherapy 75 mg or 100 mg once daily
  Patients with a DLT: No patients
[1]; phase Ia, nanosuspension monotherapy 125 mg twice daily, out of 3 patients
  Patients with DLTs: 2
[2]; following multiple dosing
  Accumulation in exposure (Cmax and AUC): minimal accumulation
[2]; human, in vivo
  PK profile: linear and dose-proportional
[2]; human, median t1/2, after a single dose, across doses
  half-life: 7.92 to 14.5 h
[2]; human, t1/2, overall (range, 11–24 hours)
  half-life: ~14 h
[3]; mCRPC
  Disease control rate (DCR; CR, PR, or SD for at least 22 weeks): 18.0%
[3]; mCRPC responders, monotherapy and plus durvalumab together
  Duration of response: 2.3 to 34.0 months
[3]; mCRPC, responders/evaluable
  Tumor responses: 2/39
[3]; mCRPC, tumor response–evaluable population
  Confirmed PR: 2 patients
[4]
  Confirmed PSA responses: 3.3%
  PSA50 response: 5.0%
[4]; responders/evaluable
  Prostate-specific antigen responses: 3/60
[5]
  Median PFS: 10.1 weeks
  PFS probability at 24 weeks: 24.2%
[5]; AZD4635 monotherapy or plus durvalumab, high blood-adenosine signature
  PFS probability at 24 weeks: 48.9%
[5]; AZD4635 monotherapy or plus durvalumab, low blood-adenosine signature
  PFS probability at 24 weeks: 20.6%
[6]
  Best response of stable disease (SD) after a minimum of 2 cycles: 9 (45.0%) n (%)
NSCLC (post-IO); NSCLC
  Best response of SD: 5 (33.3%) n (%)
NSCLC (post-IO); NSCLC Post-IO
  Disease control at 22 Weeks, Yes: 1 (6.7%) n (%)
[7]
  AUC of capsule formulation compared with nanosuspension, higher by: ~10%
  Cmax of capsule formulation compared with nanosuspension, higher by: approximately 27%
CYP1A2
  Metabolism: primarily metabolized by CYP1A2
[8]; among the 5 patients with decreased adenosine signaling
  Patients with concordant increases in gene-expression signatures of cytolytic activity and IFNG signaling: 4 patients
[8]; nanosuspension 75 or 100 mg, 2 weeks of monotherapy, of 7 patients
  Patients in whom intratumoral adenosine signaling decreased: 5 patients
